# Results published in ChEMBL document CHEMBL1124374, “Enkephalinase inhibitors. 1. 2,4-Dibenzylglutaric acid derivatives” (J Med Chem, 1989).
# Activity calls are given as the source filed them.
# Columns and labels:
# Mus musculus [1] = experiment: Hot-plate jump-latency activity in mouse 15 minutes after subcutaneous administration; format: functional; settings: sc, 0.25 h, read-out: MED
# How it was run: (§1)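 Male CF1 mice (18–23 g) dosed icv or sc; 15 min later placed singly on a copper hot plate held at 55 °C. Latency to jump recorded, cutoff 240 s. MED = minimum effective dose. ED200 = dose doubling jump latency.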
# Mus musculus [2] = experiment: Tail-flick latency observed in CF-1 mice after the administration (30 mg/kg) followed by icv administration of DAEM ([D-Ala2,Met5]enkephalin); format: functional
# How it was run: (§2)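 Male CF-1 mice (20–22 g) given test agent or vehicle sc, followed immediately by icv DAEM (1 μg) or vehicle. Tail-flick latency measured 30 min later, cutoff 10 s, n = 10.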
# Mus musculus [3] = experiment: Doubling of hotplate jump-latency activity in mouse after intra cerebro ventricular administration of the compound; format: functional; how it was run: as §1
# Neprilysin [4] = target: T1, Neprilysin (Rattus norvegicus, UniProt P07861); experiment: Inhibition of enkephalinase activity in synaptic membranes prepared from rat striatum; format: cell membranes
# T1 sequence (P07861 whole entry): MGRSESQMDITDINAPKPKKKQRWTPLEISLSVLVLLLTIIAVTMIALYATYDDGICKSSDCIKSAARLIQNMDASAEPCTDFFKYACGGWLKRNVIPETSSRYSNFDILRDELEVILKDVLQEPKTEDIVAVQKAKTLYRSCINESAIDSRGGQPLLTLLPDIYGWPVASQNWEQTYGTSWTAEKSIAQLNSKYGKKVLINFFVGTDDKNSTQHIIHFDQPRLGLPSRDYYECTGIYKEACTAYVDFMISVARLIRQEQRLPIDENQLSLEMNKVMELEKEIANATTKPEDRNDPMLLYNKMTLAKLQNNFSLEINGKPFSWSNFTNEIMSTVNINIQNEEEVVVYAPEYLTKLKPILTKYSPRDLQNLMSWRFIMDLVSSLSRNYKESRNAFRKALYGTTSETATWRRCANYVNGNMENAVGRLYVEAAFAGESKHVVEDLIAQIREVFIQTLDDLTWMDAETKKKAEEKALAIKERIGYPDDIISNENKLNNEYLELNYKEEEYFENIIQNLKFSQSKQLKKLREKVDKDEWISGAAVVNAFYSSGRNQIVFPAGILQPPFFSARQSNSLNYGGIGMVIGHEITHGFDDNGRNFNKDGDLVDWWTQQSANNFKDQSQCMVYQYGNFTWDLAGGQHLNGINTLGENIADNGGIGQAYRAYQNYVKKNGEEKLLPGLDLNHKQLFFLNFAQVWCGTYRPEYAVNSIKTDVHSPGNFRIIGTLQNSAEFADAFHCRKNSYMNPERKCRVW
# Neprilysin [5] = target: T2, Neprilysin (Oryctolagus cuniculus, UniProt P08049); experiment: Inhibitory activity against Enkephalinase from rabbit using method 2 is determined.
# T2 sequence (P08049 whole entry): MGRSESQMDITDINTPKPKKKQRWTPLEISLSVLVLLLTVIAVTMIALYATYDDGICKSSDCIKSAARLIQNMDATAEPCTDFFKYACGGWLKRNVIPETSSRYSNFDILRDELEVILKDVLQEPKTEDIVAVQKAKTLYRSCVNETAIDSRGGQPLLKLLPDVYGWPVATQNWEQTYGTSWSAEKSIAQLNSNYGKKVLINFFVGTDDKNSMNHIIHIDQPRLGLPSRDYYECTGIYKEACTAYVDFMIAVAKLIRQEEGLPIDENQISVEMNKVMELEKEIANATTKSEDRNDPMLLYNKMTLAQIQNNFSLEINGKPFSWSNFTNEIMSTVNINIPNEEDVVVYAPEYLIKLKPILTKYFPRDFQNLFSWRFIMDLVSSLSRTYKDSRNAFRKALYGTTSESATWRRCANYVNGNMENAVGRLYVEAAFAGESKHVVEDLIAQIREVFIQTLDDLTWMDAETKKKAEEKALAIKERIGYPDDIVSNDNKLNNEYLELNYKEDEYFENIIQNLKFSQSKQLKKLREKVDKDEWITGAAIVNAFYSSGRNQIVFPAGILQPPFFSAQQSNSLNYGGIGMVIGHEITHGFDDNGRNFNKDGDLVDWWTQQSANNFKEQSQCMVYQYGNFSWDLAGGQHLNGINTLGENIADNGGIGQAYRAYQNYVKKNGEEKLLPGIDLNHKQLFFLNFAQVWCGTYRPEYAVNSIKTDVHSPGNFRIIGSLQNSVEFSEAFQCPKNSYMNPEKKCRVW
# How it was run: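 Rabbit protease 24.11 (15 ng protein) incubated 10 min at 37 °C with [Tyr-3H]Leu-enkephalin plus unlabeled Leu-enkephalin (1 μM final) in 50 mM Tris-HCl, pH 6.5. Stopped with TFA. Tyr-Gly-Gly product separated from substrate by C4 reverse-phase HPLC (isocratic, 0.09% TFA/acetonitrile). Fractions counted by scintillation.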
# Neprilysin [6] = target: T2, Neprilysin; experiment: Inhibition of enkephalinase activity in membranes prepared from rabbit
# Mus musculus [7] = experiment: Tail-flick latency observed in CF-1 mice after the administration (30 mg/kg) followed by icv administration of DAEM ([D-Ala2,Met5]enkephalin); IA is Inactive; format: functional, organism-based; how it was run: as §2
smiles,measurement,setting,value
O=C(O)CCNC(=O)[C@H](Cc1ccccc1)C[C@@H](Cc1ccccc1)C(=O)O,minimal effective dose,Mus musculus [1],> 30 mg/kg
same,Reaction time,Mus musculus [2],8.6 s
same,ED200,Mus musculus [3],15 µg
same,IC50,Neprilysin [4],8 nM
same,IC50,Neprilysin [5],5 nM
CC1(C)O[C@H]2[C@H](COC(=O)CCNC(=O)[C@H](Cc3ccccc3)C[C@@H](Cc3ccccc3)C(=O)O)OC(=O)[C@H]2O1,minimal effective dose,Mus musculus [1],> 30 mg/kg
same,Reaction time,Mus musculus [2],9.8 s
CC(C)CC(NC(=O)[C@H](Cc1ccccc1)C[C@@H](Cc1ccccc1)C(=O)O)C(=O)O (stereo partly specified),IC50,Neprilysin [4],40 nM
O=C(O)c1ccccc1NC(=O)C(Cc1ccccc1)CC(Cc1ccccc1)C(=O)O (stereo unspecified),IC50,Neprilysin [4],1000 nM
CC1(C)O[C@@H]2O[C@@H](COC(=O)CCNC(=O)[C@H](Cc3ccccc3)C[C@@H](Cc3ccccc3)C(=O)[O-])[C@H]3OC(C)(C)O[C@H]3[C@@H]2O1.[Na+],minimal effective dose,Mus musculus [1],> 30 mg/kg
same,Reaction time,Mus musculus [2],8.1 s
N#CCCNC(=O)C(Cc1ccccc1)CC(Cc1ccccc1)C(=O)O (stereo unspecified),IC50,Neprilysin [4],> 1000 nM
CC(C)C[C@H](NP(=O)(O)O[C@@H]1O[C@@H](C)[C@H](O)[C@@H](O)[C@H]1O)C(=O)N[C@@H](Cc1c[nH]c2ccccc12)C(=O)O [PHOSPHORAMIDON],IC50,Neprilysin [6],0.4 nM
same,IC50,Neprilysin [4],0.6 nM
O=C(O)C(Cc1ccccc1)CC(Cc1ccccc1)C(=O)NCCCO (stereo unspecified),IC50,Neprilysin [4],1000 nM
CCOC(=O)C(Cc1ccccc1)CC(Cc1ccccc1)C(=O)NCCC(=O)O (stereo unspecified),minimal effective dose,Mus musculus [1],> 100 mg/kg
same,Reaction time,Mus musculus [7],inactive
same,ED200,Mus musculus [3],16 µg
same,IC50,Neprilysin [4],> 1000 nM
O=C(O)CCNC(=O)[C@@H](Cc1ccccc1)C[C@H](Cc1ccccc1)C(=O)O,IC50,Neprilysin [4],> 1000 nM
O=C(O)CCNC(=O)C(CCc1ccccc1)CC(CCc1ccccc1)C(=O)O (stereo unspecified),IC50,Neprilysin [4],1000 nM
O=C(O)C(CSCc1ccccc1)NC(=O)[C@H](Cc1ccccc1)C[C@@H](Cc1ccccc1)C(=O)O (stereo partly specified),IC50,Neprilysin [4],4 nM
O=C(O)c1cccc(NC(=O)[C@@H](Cc2ccccc2)C[C@H](Cc2ccccc2)C(=O)O)c1,IC50,Neprilysin [4],90 nM
O=C(O)CCNC(=O)C(CC1CCCCC1)CC(CC1CCCCC1)C(=O)O (stereo unspecified),IC50,Neprilysin [4],1000 nM
O=C(O)c1cc(NC(=O)[C@H](Cc2ccccc2)C[C@@H](Cc2ccccc2)C(=O)O)ccc1O,IC50,Neprilysin [4],38 nM
O=C(O)CCC(=O)NC(Cc1ccccc1)CC(Cc1ccccc1)C(=O)O (stereo unspecified),IC50,Neprilysin [4],9 nM
